These results are taken from publication PMC9321596 (Chemmedchem, 2022).

Square brackets hold non-standard residues; d marks the D form. Peptide text beside a SMILES is read from it. * marks the point of attachment. Cbz = O=C(OCc1ccccc1)*; βAla = NCCC(=O)O

Experiment [1] has as its target recombinant human 6His-tagged-Pin1 (Homo sapiens, UniProt Q13526). Nature of the experiment: Direct-binding assay. In a few lines: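 Label-free optical biosensor assay. His6-Pin1 was expressed in E. coli BL21(DE3), purified, and immobilised at 150 µg/mL in 20 mM sodium acetate pH 5.5 overnight at 4 °C. Equilibrated 4 h in PBS, 0.5% DMSO, pH 7.4, then baseline read. Peptides were serially diluted to twelve concentrations from 500 µM final and read over 1 h. KD came from last-baseline-to-maximum signal, mean ± S.D. of three independent experiments.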

The test system of experiment [2] is cancer cell lines (A549, HCT116, MCF7, LNCaP). Nature of the experiment: MTT anti-proliferative assay, R8 peptides, cancer cell lines. It counts as cell-based, human. As to conditions: 10 μM, after 24 h, effect persisted up to 48 h; all cancer cells tested. In a few lines:
(§1)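 MTT viability. A549, HCT116, MCF7 and AC16 were grown in DMEM; LNCaP in RPMI 1640. Both media had 10% FBS, penicillin/streptomycin, amphotericin-B and 2 mM L-glutamine. Cells seeded at 3×10⁴/well, treated in triplicate at 10 µM for 24 and 48 h. MTT 0.5 mg/mL for 3 h, formazan dissolved in DMSO, absorbance read at 570 nm. Expressed as % of untreated control, mean ± S.D. of three independent experiments.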
A general note: Tetrazolium assays rely on reduction of a dye to a coloured formazan, in cell work by metabolically active cells.

Experiment [3] deals with HCT116 cells. The experiment in a line: MTT anti-proliferative assay, HCT116. As to conditions: 10 μM, 24 h. In kind it is cell-based, human. In a few lines:
as §1

The test system of experiment [4] is HCT116 cells. Nature of the experiment: Cell cycle analysis by flow cytometry. In kind it is cell-based, human. As to conditions: 10 μM, 48 h. In a few lines:
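HCT116 cells plated at 2×10⁵ cells/mL in triplicate and treated at 10 µM for 48 h. Harvested in PBS, spun at 1200 rpm for 5 min, then resuspended in hypotonic buffer (1×PBS, 0.1% sodium citrate, 0.1% NP-40, RNase A, […]). Held 30 min at RT in the dark, then run on flow cytometry with SSC-A/FSC-A gating and PI-A intensity.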
(In general: Flow cytometry measures light scatter and fluorescence of single cells or particles in a stream.)

Experiment [5] deals with AC16 non-tumor cells. Nature of the experiment: MTT anti-proliferative assay, R8 peptides, AC16. Conditions: 10 μM, 24 h and 48 h. In kind it is cell-based, human. In a few lines: as §1
For experiment [6], the target named is NIMA interacting protein 1 (Pin1) (human) (UniProt Q13526). The experiment in a line: Corning Epic label-free optical biosensor.
Chain of NIMA interacting protein 1 (Pin1) (human) (Q13526 whole entry): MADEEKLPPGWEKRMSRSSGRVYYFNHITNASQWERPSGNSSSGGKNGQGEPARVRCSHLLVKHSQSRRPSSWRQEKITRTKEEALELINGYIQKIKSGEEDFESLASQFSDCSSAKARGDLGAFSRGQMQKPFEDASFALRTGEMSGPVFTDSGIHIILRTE
The target in experiment [7] is parvulin-14 (Par14), also known as Pin4 (human) (UniProt Q9Y237). The experiment in a line: Corning Epic label-free optical biosensor.
Chain of parvulin-14 (Par14), also known as Pin4 (human) (Q9Y237 whole entry): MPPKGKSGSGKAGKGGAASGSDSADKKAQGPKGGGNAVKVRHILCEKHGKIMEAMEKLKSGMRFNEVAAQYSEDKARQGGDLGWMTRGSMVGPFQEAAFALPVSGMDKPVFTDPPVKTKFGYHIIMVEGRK
The target in experiment [8] is recombinant human 6His-tagged-Pin4 (Homo sapiens, UniProt Q9Y237). The experiment in a line: Direct-binding assay.
Chain of recombinant human 6His-tagged-Pin4 (Q9Y237 whole entry): as above

Chain of recombinant human 6His-tagged-Pin1 (Q13526 whole entry): as the sequence (Q13526 whole entry) above

For `COC(=O)[C@H](Cc1ccccc1)NC(=O)[C@@H]1CCCN1C(=O)[C@H](CCCNC(=N)NS(=O)(=O)c1c(C)cc(OC)c(C)c1C)NC(=O)[C@H](C)NC(C)=O` [5 c, Methyl N^2‐(acetyl‐L‐alanyl)‐N^ω‐((4‐methoxy‐2,3,6‐trimethylphenyl)sulfonyl)‐L‐arginyl‐L‐prolyl‐L‐phenylalaninate], the “binding to Pin1 (in words)” value in experiment [1] is listed as “very little or no binding affinity”.

Regarding `COC(=O)[C@H](Cc1ccccc1)NC(=O)[C@@H]1CCCN1C(=O)[C@H](CCCCNC(=O)OCc1ccccc1)NC(=O)[C@H](C)NC(=O)CCNC(=O)[C@H](CCCNC(=N)N)NC(=O)[C@H](CCCNC(=N)N)NC(=O)[C@H](CCCNC(=N)N)NC(=O)[C@H](CCCNC(=N)N)NC(=O)[C@H](CCCNC(=N)N)NC(=O)[C@H](CCCNC(=N)N)NC(=O)[C@H](CCCNC(=N)N)NC(=O)[C@@H](N)CCCNC(=N)N` [R8–5 i] (H-RRRRRRRR[βAla]AK(Cbz)PF-OMe; N-terminus assumed), the entries for the “reduction of cell proliferation” value in experiment [2] and in experiment [3] were 50–60% and roughly 60%, respectively. In addition, the “cells within G1 phase” value in experiment [4] is given as 66.4%. In addition, in experiment [5], the anti-proliferative activity result is on record as “less than 20%”. Further, the “binding to Pin1 (in words)” value in experiment [1] is recorded as “does not reach saturation”. As for `COC(=O)[C@H](Cc1ccccc1)NC(=O)[C@@H]1CCCN1C(=O)[C@H](Cc1c[nH]cn1)NC(=O)[C@H](C)NC(=O)CCNC(=O)[C@H](CCCNC(=N)N)NC(=O)[C@H](CCCNC(=N)N)NC(=O)[C@H](CCCNC(=N)N)NC(=O)[C@H](CCCNC(=N)N)NC(=O)[C@H](CCCNC(=N)N)NC(=O)[C@H](CCCNC(=N)N)NC(=O)[C@H](CCCNC(=N)N)NC(=O)[C@@H](N)CCCNC(=N)N` [R8–5 k] (H-RRRRRRRR[βAla]AHPF-OMe; N-terminus assumed), the results for the “reduction of cell proliferation” value in experiment [2] and in experiment [3] were 50–60% and roughly 60%, respectively. Also, the “cells within G1 phase” value in experiment [4] came out at 61.2%. In experiment [5], the anti-proliferative activity entry was “less than 20%”.

As for “Methyl N2-(acetyl-L-alanyl)-N6-((benzyloxy)carbonyl)-L-lysyl-L-prolyl-L-phenylalaninate (5 i) (peptide)”, the Kd (commonly the concentration at which binding is half-saturated) in experiment [6] was found to be 70.2 µM; in experiment [7], 28.2 µM. For the molecule “Methyl N2-(acetyl-L-alanyl)-Nω-((4-methoxy-2,3,6-trimethylphenyl)sulfonyl)-L-arginyl-L-prolyl-L-phenylalaninate (5 c) (peptide)”, the Kd in experiment [6] came to 53.6 µM. Consider “Methyl N‐(acetyl‐L‐alanyl)‐O‐benzyl‐L‐seryl‐L‐prolyl‐L‐phenylalaninate [5 g]”, for which the “binding to Pin1 (in words)” value in experiment [1] is “very little or no binding affinity”.

Molecule “Methyl acetyl-L-alanyl-L-lysyl-L-prolyl-L-phenylalaninate (5 j) (peptide)” returned a Kd in experiment [6] of 22.4 µM.

As for “Methyl acetyl‐L‐alanyl‐L‐lysyl‐D‐prolyl‐L‐phenylalaninate [5 p]”, the “binding to Pin1 (in words)” value in experiment [1] was “abrogates the interaction”. “tert‐Butyl (S)‐4‐((S)‐2‐acetamidopropanamido)‐5‐((S)‐2‐(((R)‐1‐methoxy‐1‐oxo‐3‐phenylpropan‐2‐yl)carbamoyl)pyrrolidin‐1‐yl)‐5‐oxopentanoate [5 e]”: in experiment [8], the “binding to Pin4 (in words)” value is listed as “micromolar range”. For the same molecule, the “binding to Pin1 (in words)” value in experiment [1] is recorded as “very little or no binding affinity”. Turning to Ac-ARPF-OMe [Methyl acetyl-L-alanyl-L-arginyl-L-prolyl-L-phenylalaninate (5 d)], in experiment [6], the equilibrium dissociation constant (Kd) was found to be 30.5 µM.

B1: Methyl acetyl-L-alanyl-L-glutaminyl-L-prolyl-L-phenylalaninate (5 m) (peptide)
peptide: Ac-AQPF-OMe
SMILES: COC(=O)[C@H](Cc1ccccc1)NC(=O)[C@@H]1CCCN1C(=O)[C@H](CCC(N)=O)NC(=O)[C@H](C)NC(C)=O
B1 came in with a Kd in experiment [6] of 62.5 µM.

B2: Methyl acetyl-L-alanyl-L-valyl-L-prolyl-L-phenylalaninate (5 b) (peptide)
peptide: Ac-AVPF-OMe
SMILES: COC(=O)[C@H](Cc1ccccc1)NC(=O)[C@@H]1CCCN1C(=O)[C@@H](NC(=O)[C@H](C)NC(C)=O)C(C)C
Consider B2, for which, in experiment [6], the Kd is 6.11 µM.

B3: Methyl acetyl-L-alanyl-L-histidyl-L-prolyl-L-phenylalaninate (5 k) (peptide)
peptide: Ac-AHPF-OMe
SMILES: COC(=O)[C@H](Cc1ccccc1)NC(=O)[C@@H]1CCCN1C(=O)[C@H](Cc1c[nH]cn1)NC(=O)[C@H](C)NC(C)=O
Turning to B3, the Kd in experiment [7] turned out to be 5.7 µM. With Ac-[dA]EPF-OMe, the Kd in experiment [7] is 18.6 µM.

B4: Methyl acetyl-L-alanyl-L-seryl-L-prolyl-L-phenylalaninate (5 h) (peptide)
peptide: Ac-ASPF-OMe
SMILES: COC(=O)[C@H](Cc1ccccc1)NC(=O)[C@@H]1CCCN1C(=O)[C@H](CO)NC(=O)[C@H](C)NC(C)=O
In experiment [6], B4 yielded a dissociation constant Kd of 4.5 µM. As for Ac-AGPF-OMe (SMILES COC(=O)[C@H](Cc1ccccc1)NC(=O)[C@@H]1CCCN1C(=O)CNC(=O)[C@H](C)NC(C)=O) [Methyl acetyl-L-alanylglycyl-L-prolyl-L-phenylalaninate (5 a)], the Kd in experiment [6] is 6.09 µM.

B5: Methyl acetyl-L-alanyl-L-methionyl-L-prolyl-L-phenylalaninate (5 l) (peptide)
peptide: Ac-AMPF-OMe
SMILES: COC(=O)[C@H](Cc1ccccc1)NC(=O)[C@@H]1CCCN1C(=O)[C@H](CCSC)NC(=O)[C@H](C)NC(C)=O
B5: the Kd in experiment [6] was found to be 14.1 µM.
